# Compound activity from PubChem.
# Shown are actives, neighbours in structure and some others; about 2% of the full set was active somewhere.
# C2C12 statin – suppressors of statin myotoxicity in C2C12 myotubes, primary screen, cell-based, single point, plate reader; C2C12 myotubes + simvastatin, ATP luminescence, 48 h; scaled: DMSO 0, geranylgeraniol control 100; rescue of ATP level, % at 7.49 µM; AID 602340, 2012; 330,000 compounds, 0.78% hits;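 active = mean ATP rescue above about 67%, or every replicate alone reaching that limit, limit read from the data, passing the limit was not always enough; inconclusive = no clear call, values can overlap the other calls; inactive = mean under the limit and some replicate under it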;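 also: myotubes were challenged with 10 µM simvastatin during compound exposure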
# CAL PDZ FP-1 – CAL PDZ peptide-binding inhibitors, primary screen, biochemical, fluorescence polarization, Cer-tagged CAL PDZ, HTS; inhibition, % at 20 µM; purified CAL PDZ, TMR-peptide fluorescence polarization, 1 h; 330,000 compounds, 0.02% hits;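 active = highest replicate inhibition of at least 40%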;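 also: plate controls were DMSO neutral control wells for no effect and unlabeled competitor peptide control wells for full effect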
#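 System: purified tagged CAL PDZ domain construct (CerCALP). Schedule: 1 h incubation at room temperature before polarization reading. Medium: 25 mM sodium phosphate pH 7.4, 150 mM NaCl, TCEP, IgG, Thesit. Read-out: percent inhibition from loss of millipolarization. Measured by: FP readout, S and P plane fluorescence. Probe or stimulus: fluorescent TMR peptide probe.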
# CAL PDZ FP-2 – untagged CAL PDZ binding inhibitors, primary screen, biochemical, fluorescence polarization, HTS; Golgi-associated PDZ and coiled-coil motif-containing protein (Homo sapiens), Q9HD26; purified CAL PDZ, TMR-peptide fluorescence polarization, 1 h; inhibition, % at 24.9 µM; 300,000 compounds, 0.92% hits; AID 602252, 2012;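 active = mean inhibition of at least 30% with at least half of replicates also reaching 30%; inconclusive = no clear call, values can overlap the other calls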;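 also: 0% = DMSO neutral control and 100% = excess unlabeled competitor peptide PRC23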
# dFosB activator – activators of delta FosB homodimer, primary screen, biochemical, fluorescence polarization, TAMRA-CDK5 oligo, single point | Protein FosB (Mus musculus), P13346 | purified delta FosB; percent of positive-control signal above neutral wells | activation, % at 25 µM | 340,000 compounds, 0.99% hits | AID 493131, 2011;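 active = mean activation above about 17%, with every replicate also reaching it, limit read from the data, passing the limit was not always enough; inconclusive = only one of the two conditions met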
# S100A4 inh HTS – inhibitors of S100A4-myosin IIA peptide binding, primary screen, biochemical, fluorescence polarization, TAMRA-MyoIIA peptide. AID 652163, 2013. inhibition, % at 10.7 µM. 360,000 compounds, 0.14% hits;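 active = mean inhibition of at least 70% across replicates, with every replicate also reaching that level; inconclusive = mean inhibition reaches 70% but some replicates fall short; inactive = mean inhibition below 70%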
#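 Material: S100A4 monomer protein / Buffer or medium: 50 mM HEPES pH 7.2, 10 mM CaCl2, 100 mM KCl / Times: 5 min incubation before reading / Benchmarks: neutral control DMSO, positive control TFP / Reagent: labelled myosin peptide probe, 5 nM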
# CDK5 inh – inhibitors of human CDK5/p35 kinase, primary screen, biochemical, single concentration; inhibition, % at 10 µM; Cyclin-dependent kinase 5 (Homo sapiens) + Cyclin-dependent kinase 5 activator 1 (Homo …; 330,000 compounds, 0.01% hits; Recombinant CDK5/p35, ADP-Glo luminescence, 60 min;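 active = highest replicate inhibition of at least 50% and at least 75% of replicates reaching 50%; inconclusive = only one of the two criteria met; inactive = both criteria failed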;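 also: plate controls were DMSO neutral control for no effect and GW8510 at 10 µM for full effect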
# Target sequence (Q00535 whole entry, looked up): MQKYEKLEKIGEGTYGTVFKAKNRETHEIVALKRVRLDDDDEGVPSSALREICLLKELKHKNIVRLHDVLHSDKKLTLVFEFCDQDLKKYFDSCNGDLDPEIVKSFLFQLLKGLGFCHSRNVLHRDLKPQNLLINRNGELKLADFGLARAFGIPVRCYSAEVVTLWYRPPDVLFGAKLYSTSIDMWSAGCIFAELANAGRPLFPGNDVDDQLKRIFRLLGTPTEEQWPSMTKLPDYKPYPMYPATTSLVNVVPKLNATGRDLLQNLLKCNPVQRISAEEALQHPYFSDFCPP
# Target sequence (Q15078 whole entry, looked up): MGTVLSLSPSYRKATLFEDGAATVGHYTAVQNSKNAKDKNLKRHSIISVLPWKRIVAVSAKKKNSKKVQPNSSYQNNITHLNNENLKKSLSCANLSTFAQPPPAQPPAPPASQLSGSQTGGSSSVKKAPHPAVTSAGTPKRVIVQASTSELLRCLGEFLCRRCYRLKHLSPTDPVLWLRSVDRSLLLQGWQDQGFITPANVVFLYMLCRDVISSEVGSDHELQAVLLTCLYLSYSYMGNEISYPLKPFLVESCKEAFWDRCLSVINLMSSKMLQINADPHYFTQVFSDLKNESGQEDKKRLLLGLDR
# Active calls of the source: *; ? = inconclusive; . = not tested or not shown; + = active, no number; ! = not active in a repeat.
SMILES,C2C12 statin,CAL PDZ FP-1,CAL PDZ FP-2,dFosB activator,S100A4 inh HTS,CDK5 inh
O=C(Nc1cc(Cl)cc(Cl)c1)N1CCCN(Cc2ccccc2)CC1,-20,-1,37*,-3,-3,0
COc1ccc(N(C(=O)c2snc(C(N)=O)c2N)C(C(=O)NCc2ccccc2)c2ccc(O)cc2)cc1 (stereo unspecified),-8,0,51*,1,0,-1
CC(OC(=O)c1ccc(NC(=O)CC#N)cc1)C(=O)NC(=O)NC1CCCCC1 (stereo unspecified),8,-1,.,58*,-2,-2
CC(C)(C)[S@@](=O)N1Cc2cc(C(=O)O)nc(-c3cccc(-c4ccc(F)cc4)c3)c2[C@H]1CCO,.,.,.,.,-5,.
Nc1cc(Oc2cccnc2)cc([N+](=O)[O-])c1,.,0,9,-4,7,1
Cc1ccc(-n2nc3c(=O)n(CC(=O)NCc4ccccc4Cl)nc(C)c3c2C)cc1,20,-1,.,-13,1,-1
c1ccc(-c2ccccc2OCCCCN2CCCCC2)cc1,-12,-1,0,-5,.,-2
Cc1ccc(C(c2nnnn2C2CCCCC2)N2CCc3ccccc32)cc1 (stereo unspecified),.,-1,74*,-12,.,-1
O=C(CSc1ncccn1)NCc1cccc(Cl)c1,.,-2,-2,-9,12,-1
COc1ccc(CNC(=O)C2CCCN(S(=O)(=O)c3ccc4c(c3)CCCN4C(C)=O)C2)cc1 (stereo unspecified),120*,-3,-3,-6,-4,0
C[C@H]1CN([C@@H](C)CO)C(=O)c2cc(NC(=O)Nc3ccc4c(c3)OCO4)ccc2O[C@@H]1CN(C)C(=O)Nc1ccc(C(F)(F)F)cc1,91*,.,.,.,-12,.
CS(=O)(=O)Nc1ccc(C2=NN(S(C)(=O)=O)C(c3ccccc3)C2)cc1 (stereo unspecified),.,-3,-4,-2,.,1
C[C@@H](O)C#Cc1cnc2c(c1)C(=O)N([C@@H](C)CO)C[C@H](C)[C@@H](CN(C)C(=O)Cc1ccncc1)O2,-5,.,.,.,-8,.
COc1ccc(Br)cc1C(=O)Nc1ccc(C(=O)NCC(C)C)cc1,-10,-1,.,-4,-5,-2
O=C(c1ccc(Br)cc1)N1CCCC1,94*,0,-1,-2,.,-2
C[C@H](CO)N1C[C@H](C)[C@@H](CN(C)Cc2ccc(C(F)(F)F)cc2)OCCCC[C@H](C)Oc2ccc(NC(=O)c3ccccc3)cc2C1=O,.,.,.,.,-48,.
CNC(=S)SCCOc1ccccc1C,.,-3,-3,1,1,0
Cn1c(CNC(=O)c2ccco2)nnc1SCC(=O)N1c2ccccc2Sc2ccccc21,93*,0,-7,-11,.,0
COc1ccc(CN=CC2=C(O)CNC2=O)cc1OC,94*,-1,-4,-4,.,1
C[C@@H]1CCCCO[C@H](CN(C)C(=O)Nc2cccc3ccccc23)[C@H](C)CN([C@@H](C)CO)C(=O)c2cc(NC(=O)Nc3ccc4c(c3)OCO4)ccc2O1,122*,.,.,.,-4,.
Cc1ccc(C(=O)N2CCC(N3CCC(C(=O)N4CCOCC4)CC3)CC2)cc1C,.,-1,74*,-7,-10,0
C[C@@H]1CN([C@H](C)CO)C(=O)Cc2cc(NC(=O)CCN3CCOCC3)ccc2O[C@H]1CN(C)Cc1ccc2c(c1)OCO2,-16,.,.,.,123*,.
CCc1ccc(NC(=O)Cn2c(=O)n(CCCC(=O)NCc3ccco3)c(=O)c3ccccc32)cc1,.,0,0,6,.,0
CCOC(=O)c1cnn(-c2ncnc3sc(C)c(C)c23)c1N,81*,0,-7,0,.,0
O=C(NCCN1C(=O)S/C(=C\c2ccc(Cl)c(Cl)c2)C1=O)C1COc2ccccc2O1 (stereo unspecified),8,24,-3,-14,-1,0
SMILES,C2C12 statin,CAL PDZ FP-1,CAL PDZ FP-2,dFosB activator,S100A4 inh HTS,CDK5 inh
C[C@H](N)c1nnc(SCC(=O)c2ccc(Cl)cc2)o1,119*,0,-4,4,.,4
C[n+]1cccc(CNC(=O)/C=N/O)c1,112*,-1,-3,2,.,1
CCCCN1C(=S)SC(C)(C)C1/[N+]([O-])=C/c1cccnc1 (stereo unspecified),98*,.,20,-3,.,0
O=c1[nH]c(CN2CCCCC2)nc2c1C1(CCCCC1)Cc1ccccc1-2,91*,0,.,0,.,2
C=C(C)Cn1c(CCCNC(=O)C(C)(C)C)nc2ccccc21,154*,1,-5,-8,.,1
COc1cccc(CN2CCNC(=O)C2CC(=O)NCCN2CCCCC2=O)c1 (stereo unspecified),86*,-2,-2,-1,-1,-2
CS(=O)(=O)Nc1ccc(C(=O)N2CCN(c3ccccc3)CC2)cc1,115*,0,-7,-6,9,1
C[C@@H]1CN([C@@H](C)CO)S(=O)(=O)c2ccc(-c3cccc(C#N)c3)cc2O[C@@H]1CN(C)C(=O)c1ccc(F)cc1,-4,.,.,.,131*!,.
C/C=C/c1cnc2c(c1)C(=O)N([C@H](C)CO)C[C@H](C)[C@H](CN(C)CC1CCOCC1)O2,21,.,.,.,9,.
C[C@H](CO)N1C[C@H](C)[C@H](CN(C)Cc2ccc(C(=O)Nc3ccccc3N)cc2)Oc2ccc(NC(=O)Cc3cn(C)c4ccccc34)cc2C1=O,97*,.,.,.,-31,.
COc1cccc(CN2CCC(C(=O)Nc3ccc(-c4cccc(C)c4)cc3)CC2)c1O,23,0,-4,40*,-4,0
O=C(CCCn1c(=O)[nH]c2cc(Cl)ccc2c1=O)NC1CCCCCCC1,.,0,53*,0,.,.
O=C1OC(CO)CN1Cc1ccccc1 (stereo unspecified),4,.,58*,-1,-7,0
C[C@@H]1CN([C@H](C)CO)C(=O)Cc2cc(NS(=O)(=O)c3ccc(Cl)cc3)ccc2O[C@@H]1CN(C)CC1CCCCC1,49,.,.,.,-1,.
C[C@@H]1CCCCO[C@@H](CN(C)S(=O)(=O)c2ccc(F)cc2)[C@@H](C)CN([C@H](C)CO)C(=O)c2cc(NS(C)(=O)=O)ccc2O1,-18,.,.,.,3,.
FC(F)(F)c1nnc(-c2ccccc2)nc1N1CCOCC1,7,0,-4,-2,.,0
CC(C)CC(NC(=O)C1CCC(C)CC1)C(=O)Nc1cccnc1 (stereo unspecified),108*,0,-3,-8,.,2
Cc1nnc(NC(=O)c2cccc(S(=O)(=O)N3CCc4ccccc43)c2)s1,16,-1,-3,-2,.,-2
